Source: PubChem BioAssay
Compounds with a hit are over-represented: about 9.6% of the library has one in this group of screens.
TNAP inh no acc = blocks human TNAP activity with no phosphate acceptor present; P05186; purified TNAP, CDP-star luminescence, 30 min; inhibition, % at 20 µM; 0.26% of 200,000 active; AID 1012;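 active means tissue-nonspecific alkaline phosphatase inhibition above about 50% at 20 µM in the single-dose screen, limit read from the data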
Target sequence (P05186 whole entry, looked up): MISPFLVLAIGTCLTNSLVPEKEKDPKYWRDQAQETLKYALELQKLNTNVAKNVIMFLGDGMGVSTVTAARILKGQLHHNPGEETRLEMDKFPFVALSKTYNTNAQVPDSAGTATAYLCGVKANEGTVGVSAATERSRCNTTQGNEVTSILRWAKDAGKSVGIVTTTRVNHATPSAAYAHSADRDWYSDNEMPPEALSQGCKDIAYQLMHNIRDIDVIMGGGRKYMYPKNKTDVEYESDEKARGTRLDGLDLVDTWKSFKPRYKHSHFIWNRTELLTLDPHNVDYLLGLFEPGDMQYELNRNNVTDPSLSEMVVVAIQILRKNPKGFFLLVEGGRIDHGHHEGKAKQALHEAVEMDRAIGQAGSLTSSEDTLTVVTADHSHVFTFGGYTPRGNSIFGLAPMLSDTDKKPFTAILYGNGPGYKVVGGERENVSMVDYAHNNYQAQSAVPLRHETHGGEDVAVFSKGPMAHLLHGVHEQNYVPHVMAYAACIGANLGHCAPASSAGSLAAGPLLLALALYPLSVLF
TNAP inh hi DEA = TNAP (human) inhibition, high acceptor; 0.03% of 200,000 active; inhibition, % at 20 µM; purified TNAP, CDP-star luminescence, 1 M DEA; P05186;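 active means over 50% inhibition of tissue-nonspecific alkaline phosphatase at 20 µM in the single-dose screen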
HCT116 PTEN-null = PTEN-deleted cell growth suppression; 1.2% of 140,000 active; viability, % at 10 µM; HCT116 PTEN-null viability, CellTiter-Glo, 60 h; active compounds read low;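 active means viability at or below a set limit, 4 SD under the median of all tested compounds, cut at about 3.7% in these data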;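 further: PTEN knockout HCT116 line with beta catenin targeted HCT116 as companion control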
HCT116 bCat-KO = beta-catenin-lacking colon tumor cell growth suppression; AID 818; 1.5% of 140,000 active; HCT116 beta-catenin knockout viability, CellTiter-Glo, 60 h; active compounds read low; viability, % at 10 µM;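 active means viability at or under a set limit, the compound median less 4 SD, cut at about 6% in these data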
Lmaj promast = reduces viability of Leishmania major promastigotes; inhibition, % at 10 µM; resazurin fluorescence viability; 9% of 200,000 active; in the data active means inhibition above about 50%;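 further: promastigotes grown with compound for 44 hours at 28 °C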
TNAP act hiacc = activators of human TNAP at high phosphate acceptor concentration; purified TNAP, CDP-star luminescence, 1 M DEA, 30 min; active compounds read high; 0 = EDTA background, 1 = DMSO-only activity; P05186; activation factor at 20 µM; 200,000 tested, under 10 active; AID 1136;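 active means activation factor at least 2 at 20 µM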
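Measured by: Luminescent substrate turnover signal | Test system: Human TNAP | Input: TNAP 1/800 final | Dosing: 20 µM single point | Schedule: 30 min, room temperature | Controls: EDTA wells as negative control, DMSO wells as positive control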
A number is an active result; 0 = inactive; - = no result shown.

SMILES	TNAP inh no acc	TNAP inh hi DEA	HCT116 PTEN-null	HCT116 bCat-KO	Lmaj promast	TNAP act hiacc
Cc1ccc(-c2csc3nc4c5ccccc5c(NCCCN5CCOCC5)nn4c(=O)c23)cc1	0	0	-	-	101	0
N#Cc1c(NCCCO)nc(NCc2ccccc2)c2c1CCN(Cc1ccccc1)C2	0	0	0	0	59	0
COc1ccc(C(c2nnnn2CCc2ccccc2)N2CCN(C3CCCC3)CC2)cc1 (stereo not given)	0	0	0	0	99	0
CCN(CC)S(=O)(=O)c1ccc(/C=C/C(=O)Nc2ccc(Br)cc2F)cc1	0	0	0	0	99	0
O=C(Oc1c(CN2CCOCC2)cc(Cl)c2cccnc12)c1ccccc1F	0	0	-	-	100.6	0
Cc1ccc(C)c(OCC(=O)N/N=C/c2c(C)nn(-c3ccccc3)c2Cl)c1	0	0	0	0	0	0
COC(=O)N/N=C/C1=CCC2CC1C2(C)C (stereo not given)	0	0	-	-	58	0
COc1ccc(NC(=O)Nc2ccccc2F)cc1Cl	0	0	-	-	0	0
COCCn1c(C)cc(C(=O)CSc2nc3nc(C)cc(C)n3n2)c1C	0	0	0	0	61.9	0
COc1ccc(N(C(=O)C2COc3ccccc3O2)C(C(=O)NC2CCCCC2)c2ccccc2)cc1OC (stereo not given)	0	0	0	0	99	0
COc1ccc(/C=N/NC(=O)c2cccc(NC(C)=O)c2)c(OC)c1	0	0	-	-	0	0
COc1ccccc1NS(=O)(=O)c1cccc(NC(=O)Cc2cccs2)c1	0	0	0	0	98	0
CCN(CC)S(=O)(=O)c1cccc(C(=O)OCC(=O)Nc2ccc3c(c2)c2ccccc2n3CC)c1	0	0	0	0	0	0
COCCCNC(=O)C1CCC(CNS(=O)(=O)c2ccc(C)cc2)CC1 (stereo not given)	0	0	-	-	0	0
O=C(C[n+]1cc(-c2ccccc2)n2c1CCCCC2)c1ccc(Cl)cc1	0	0	0	0	70	0
COCCN(C(=O)CSc1ncc(C(F)(F)F)cc1Cl)c1c(N)n(Cc2ccccc2)c(=O)[nH]c1=O	0	0	-	-	0	0
O=C(NCCCn1ccnc1)c1cc2nc(-c3ccc(Br)cc3)cc(C(F)(F)F)n2n1	0	0	0	0	99	0
CC1CCC(NC(=O)COc2ccc(C(=O)c3ccccc3)cc2)CC1 (stereo not given)	0	0	0	0	0	0
COc1ccc(-n2cc(CNCCc3ncc(C)[nH]3)c(-c3ccccc3Cl)n2)cc1	0	0	-	-	100	0
CCC(=O)Nc1ccc(C(=O)NNC(=O)c2cc(OC)c(OC)c(OC)c2)cc1	0	0	-	-	0	0
N#Cc1nc(COc2ccc(Cl)cc2)oc1NCc1ccc2c(c1)OCO2	0	0	0	0	75.2	0
Cc1cc(C)n2nc(SCC(=O)c3cc(C)n(CC4CCCO4)c3C)nc2n1 (stereo not given)	0	0	-	-	0	0
O=C(NCc1ccco1)C12CC3CC(CC(C3)C1)C2	0	0	0	0	0	0
CC1(C(=O)OCc2cc(=O)n3cc(Br)ccc3n2)CC1(Cl)Cl (stereo not given)	0	0	-	-	0	0
CCCCOc1cccc(C(=O)NC(=S)Nc2cccnc2)c1	0	0	0	0	51	0
SMILES	TNAP inh no acc	TNAP inh hi DEA	HCT116 PTEN-null	HCT116 bCat-KO	Lmaj promast	TNAP act hiacc
COc1ccccc1/C=C/C=N/NC(=O)c1ccc2nc[nH]c2c1	0	0	-	-	56	0
CCn1ccnc1CN(C)Cc1cn(-c2cccc(C)c2)nc1-c1cccc(F)c1	0	0	-	-	99	0
CCn1ccnc1CN(C)Cc1cn[nH]c1-c1ccc(F)cc1F	85	0	-	-	0	0
COC(=O)c1sc(S(=O)(=O)Nc2ccc(C)c(C)c2)c(C(=O)OC)c1C	0	0	0	0	0	0
O=C(CCN1C(=O)C2C3CCC(C3)C2C1=O)Nc1ccc([N+](=O)[O-])cc1 (stereo not given)	0	0	-	-	0	0
O=C(NCCc1c[nH]c2ccccc12)C(=O)NCC(c1cccnc1)N1CCN(c2ccccc2)CC1 (stereo not given)	0	0	0	0	100	0
CCOc1ccccc1OCCC(=O)Nc1ccc(F)c(Cl)c1	0	0	0	0	0	0
O=C(CNC(=O)c1ccc(F)cc1)N/N=C/c1ccc(O)c([N+](=O)[O-])c1	0	0	0	0	56	0
COc1ccc(-c2cc(C(F)(F)F)n3nc(C(=O)N4CCCCC4)cc3n2)cc1	0	0	0	0	0	0
O=[N+]([O-])c1nn(-c2ccc3c(c2)OCCO3)n(O)c1=NC1CCN(Cc2ccccc2)CC1	0	0	-	-	76.3	0
COc1ccccc1NS(=O)(=O)c1cccc(NC(=O)c2cc3ccccc3oc2=O)c1	0	0	-	-	0	0
CC1CCCC(C)N1C(=O)COc1ccc(C(=O)Nc2ccccc2N2CCOCC2)cc1 (stereo not given)	0	0	-	-	0	0
COc1ccc(C2CC(c3ccc4ccccc4c3)=NN2C(=O)COC(=O)C2CCC(=O)N2)cc1 (stereo not given)	0	0	-	-	0	0
COc1ccccc1N1CCN(C(=O)Cn2nc3n(C)c4ccccc4n3c(=O)c2=O)CC1	0	0	-	-	0	0
Cc1ccccc1CSCC(=O)NCCSc1ccccn1	0	0	-	-	0	0
CCOC(=O)Cn1c2c(c(=N)c3ccccc31)CCC2	0	0	0	0	0	0
CC(Oc1ccc(Cl)cc1Cl)C(=O)NCCN1CCOCC1 (stereo not given)	0	0	0	0	79	0
O=[N+]([O-])c1cc(/C=N/N/C(=N/c2ccccn2)c2ccccn2)ccc1O	0	0	-	-	52	0
Cc1cc(NC(=O)c2ccc(S(=O)(=O)N3CCOCC3)cc2)no1	0	0	-	-	54.3	0
C=CCc1cccc(CNc2ccc(Br)cc2)c1O	0	0	-	-	0	0
CCC(c1nnnn1Cc1ccccc1)N1CCN(c2ccccc2)CC1 (stereo not given)	0	0	-	-	0	0
Cc1ccc(CN2CCSc3ccc(C(=O)NCc4ccccn4)cc32)cc1	0	0	-	-	0	0
COc1ccc(/C=N/NC(=O)c2cccc([N+](=O)[O-])c2)cc1OC(=O)c1ccccc1	0	0	0	0	0	0
COC(=O)N/N=C/c1ccc(-c2cc(Cl)ccc2Cl)o1	0	0	0	0	0	0
Cc1sc2nc(CN3CCCCC3)nc(Cl)c2c1C	0	0	0	5.4	0	0
CN(CC(O)COc1ccc(OCC(O)CN(C)C2CCCCC2)cc1)C1CCCCC1 (stereo not given)	0	0	0	0	63	0
